In the library only some 2.9% were active in any assay of this set; here they are far more common.
M1 PAM parental: M1 PAM counterscreen hit in parental CHO-K1 cells | ATP EC20, Fluo-8 calcium fluorescence; 0% at ATP EC20, 100% at ATP max | AID 602247 | 0.02% of 360,000 active | activation, % at 3 µM;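 active = activation above the run cutoff, the mean activation of all test compounds plus 3 SD, cut at about 40% in these data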;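 also: peak over basal fluorescence ratio in a 140 s read after ATP addition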
OX1R antag-1: blocks the human orexin 1 receptor; 0.43% of 330,000 active; inhibition, % at 5 µM; O43613; CHO/OX1R cells, Fluo-8 calcium fluorescence, orexin A;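 active = inhibition above its plate's threshold, mean inhibition of all tested compounds on the plate plus 3 SD, cut at about 37% in these data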;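 also: 0% = orexin A challenge wells and 100% = SB-334867-A antagonist wells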
Target sequence (O43613 whole entry, looked up): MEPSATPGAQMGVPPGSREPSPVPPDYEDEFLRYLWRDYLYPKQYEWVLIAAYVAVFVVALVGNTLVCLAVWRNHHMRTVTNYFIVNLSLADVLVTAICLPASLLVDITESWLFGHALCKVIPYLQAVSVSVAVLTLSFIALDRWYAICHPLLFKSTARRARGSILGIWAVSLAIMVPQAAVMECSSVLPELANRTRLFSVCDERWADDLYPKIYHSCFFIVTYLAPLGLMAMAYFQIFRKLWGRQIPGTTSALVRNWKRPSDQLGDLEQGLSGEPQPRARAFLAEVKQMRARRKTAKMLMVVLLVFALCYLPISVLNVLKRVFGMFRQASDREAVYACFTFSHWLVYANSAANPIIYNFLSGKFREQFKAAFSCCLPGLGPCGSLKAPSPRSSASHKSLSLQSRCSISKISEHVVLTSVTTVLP
CHO-K1 Ca antag: nonselective inhibitor or artifact in parental CHO-K1 cells. ATP-induced calcium, Fluo-8 fluorescence. inhibition, % at 3 µM. 0.6% of 360,000 active;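 active = inhibition above a per-plate cutoff, the plate's mean sample inhibition plus 3 SD, cut at about 24% in these data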;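 also: 0% = DMSO plus EC80 ATP and 100% = DMSO alone without ATP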
CHO parental Ca: counter-screen for OX1R antagonists: effect in parental CHO cells; 0.63% of 330,000 active; inhibition, % at 5.6 µM; parental CHO-K1, ATP-induced calcium, Fluo-8 fluorescence; AID 463079;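 active = inhibition above that plate's mean sample inhibition plus 3 SD, cut at about 26% in these data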;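 also: 0% = ATP-challenged DMSO wells and 100% = DMSO wells without ATP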
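Material: parental CHO cells / Compound: single nominal dose of 5.6 µM per compound / Signal: Fluo-8 fluorescence / Replicates: singlicate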
OX1R antag-2: OX1R (human) antagonism | OX1R-expressing cells, FRET antagonist read-out | inhibition, % at 6.6 µM | 1.8% of 330,000 active | AID 485270; in the data active = inhibition mostly above about 38%, no sharp cut-off; inactive = mostly below about 40%;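 also: 0% = agonist challenge alone and 100% = reference antagonist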
M1 ag parental: M1 agonist counterscreen hit in parental CHO-K1 cells. activation, % at 3 µM. Fluo-8 calcium fluorescence; scaled to maximal ATP response, vehicle zero. AID 602248. 0.48% of 360,000 active; in the data active = activation above about 15%;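 also: untransfected CHO-K1 host cells lacking M1 receptor as counterscreen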
OX1R HTRF confirm: OX1R (human) antagonism, HTRF confirmed; shares compounds with OX1R antag-2; inhibition, % at 6.6 µM; OX1R-expressing cells, HTRF antagonist assay; 49% of 1,800 active; in the data active = inhibition above about 55%;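 also: CHO cells expressing OX1R stimulated with orexin A at about EC80; 0% = agonist challenge alone and 100% = reference antagonist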
CHO-K1 HTRF cnt: counter-screen: parental CHO-K1 HTRF response; 48% of 1,800 active; AID 493232; inhibition, % at 6.6 µM; parental CHO-K1 cells, HTRF counterscreen; shares compounds with OX1R antag-2; in the data active = inhibition above about 17%;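 also: 0% = agonist challenge with vehicle and 100% = vehicle alone without agonist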
* = called active by the depositor.

What do the screens show for `Clc1cccc(/C=N\Nc2nccs2)c1`?
M1 PAM parental: -9; OX1R antag-1: -11; CHO-K1 Ca antag: 17; CHO parental Ca: -28; OX1R antag-2: 82*; M1 ag parental: 0; OX1R HTRF confirm: 19; CHO-K1 HTRF cnt: -11

Results for O=C(Nc1cccc(Cl)c1)Nc1ccc(Br)cc1F ?
M1 PAM parental: -10; OX1R antag-1: 15; CHO-K1 Ca antag: 15; CHO parental Ca: 10; OX1R antag-2: 82*; M1 ag parental: 4; OX1R HTRF confirm: 36; CHO-K1 HTRF cnt: 15

What do the screens show for `COCCn1c(SCC(=O)Nc2nc3ccccc3s2)nnc1-c1ccoc1C`?
M1 PAM parental: 14; OX1R antag-1: -9; CHO-K1 Ca antag: -4; CHO parental Ca: -20; OX1R antag-2: 81*; M1 ag parental: 6; OX1R HTRF confirm: 37; CHO-K1 HTRF cnt: 3

Results for O=C(CN1CCCc2ccccc21)NCCc1ccc(Cl)cc1 ?
M1 PAM parental: 8; OX1R antag-1: -20; CHO-K1 Ca antag: -11; CHO parental Ca: -18; OX1R antag-2: 24; M1 ag parental: 0

What do the screens show for `N#Cc1ncc(-c2ccc3c(c2)OCCOCCOCCOCCOCCO3)nc1C#N`?
M1 PAM parental: 17; OX1R antag-1: -12; CHO-K1 Ca antag: -5; CHO parental Ca: -11; OX1R antag-2: 109*; M1 ag parental: 1; OX1R HTRF confirm: 32; CHO-K1 HTRF cnt: 4

How did Cc1nc2ccccc2c2oc(C(=O)N3CCC(C)CC3)cc12 do in these assays?
M1 PAM parental: -7; OX1R antag-1: -41; CHO-K1 Ca antag: -13; CHO parental Ca: -24; OX1R antag-2: 14; M1 ag parental: 3

How did COCCCNC(CC(=O)Nc1cc(C)cc(C)c1)C(=O)O (stereo not drawn) do in these assays?
M1 PAM parental: -5; OX1R antag-1: -11; CHO-K1 Ca antag: 3; CHO parental Ca: 3; OX1R antag-2: 14; M1 ag parental: 1

Results for COCCN(Cc1nc(C2(c3ccc(C)cc3)CCCC2)no1)C(C)C ?
M1 PAM parental: 20; OX1R antag-1: -18; CHO-K1 Ca antag: -15; CHO parental Ca: 4; OX1R antag-2: 18; M1 ag parental: 4

What do the screens show for `CC1CN(C(=O)/C=C/c2ccccc2[N+](=O)[O-])CC(C)O1` (stereo not drawn)?
M1 PAM parental: 23; OX1R antag-1: -1; CHO-K1 Ca antag: -4; CHO parental Ca: 14; OX1R antag-2: 24; M1 ag parental: 1

What do the screens show for `CC(=O)N1CCN(c2c(F)c(F)c(C(F)(F)F)c(F)c2F)CC1`?
M1 PAM parental: -13; CHO-K1 Ca antag: 1; M1 ag parental: 9

Results for O=C(CC1Nc2ccccc2NC1=O)NCC1COc2ccccc2O1 (stereo not drawn) ?
M1 PAM parental: -6; OX1R antag-1: 23; CHO-K1 Ca antag: 15; CHO parental Ca: -16; OX1R antag-2: 79*; M1 ag parental: 0; OX1R HTRF confirm: 65*; CHO-K1 HTRF cnt: -1

Results for O=C1CN(CC(=O)Nc2ccc(Cl)cc2)CCN1 ?
M1 PAM parental: 13; OX1R antag-1: -8; CHO-K1 Ca antag: -1; CHO parental Ca: -6; OX1R antag-2: 10; M1 ag parental: 0

What do the screens show for `CCOc1cc(/C=C2/NC(=O)NC2=O)cc([N+](=O)[O-])c1O`?
M1 PAM parental: 5; OX1R antag-1: 4; CHO-K1 Ca antag: 15; CHO parental Ca: 6; OX1R antag-2: 80*; M1 ag parental: -1; OX1R HTRF confirm: 49; CHO-K1 HTRF cnt: 74*

Results for O=C1C2=C(c3ccccc31)[N+](=O)C1CCCCC1N2[O-] (stereo not drawn) ?
M1 PAM parental: -3; OX1R antag-1: -11; CHO-K1 Ca antag: -3; CHO parental Ca: -2; OX1R antag-2: 112*; M1 ag parental: 0; OX1R HTRF confirm: 45; CHO-K1 HTRF cnt: 44*

Results for Clc1ccccc1Nc1nc(-c2cccnc2)cs1 ?
M1 PAM parental: 21; OX1R antag-1: -24; CHO-K1 Ca antag: -17; CHO parental Ca: -5; OX1R antag-2: 84*; M1 ag parental: 0; OX1R HTRF confirm: 77*; CHO-K1 HTRF cnt: 9

Source: PubChem BioAssay
